Reference: ChEMBL document CHEMBL2057113, “Modern phenotypic drug discovery is a viable, neoclassic pharma strategy” (J Med Chem, 2012)
Counter-ions that a name gives are not always drawn. Calls of active or inactive are those of the source. The calls are words filed in the database; no cut-off is given here.

Columns and labels:
[1] = Inhibition of endothelial cord area formation in endothelial precursor cells by CD31 cord area detection based phenotypic drug discovery based assay; type: functional
Method in brief: (§1)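 384-well coculture of endothelial colony-forming cells (ECFC) with adipose-derived stromal cells (ADSC) at 37 °C, 5% CO2. Screening at 2 μM single point on CD31-positive cord area; actives retested in 10-point dose response, with CD31 cord area as cord formation read-out and total nuclei count as cytotoxicity read-out.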

[2] = Toxicity in human HeLa cells assessed as cell cycle arrest at G2M phase by flow cytometry based phenotypic drug discovery based assay
[3] = Inhibition of cell migration in endothelial precursor cells by Oris cell migration kit based phenotypic drug discovery based assay; type: functional
U-87 MG [4] = test: In-vivo inhibition of angiogenesis in human U87MG cells xenografted in athymic nude Harlan mouse at 10 mg/kg oral gavage dosed twice daily for 3 days measured 3 days post dose by fluorescence microscopy; type: functional, organism-based; parameters: dose 10 mg/kg; conditions: U-87MG ATCC
Method in brief: (§2)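 U87MG glioblastoma cells mixed 1:1 with Matrigel, 5.0 × 10^6 cells injected subcutaneously into right rear flank of female athymic nude mice; grown to mean 250 mm3, randomized by tumor volume and body weight (10/group). Dosing twice daily for 3 days: sc in 100% peanut oil, or oral gavage in 10% acacia. Tumors excised, zinc-Tris fixed, paraffin sectioned at 4 μm.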

[5] = Toxicity in endothelial precursor cells co-cultured with stromal precursor ADSC cells by total nuclei count detection based phenotypic drug discovery based assay; method in brief: as §1
Gamma-secretase = test: Inhibition of human gamma secretase expressed in HEK293 cells coexpressing human APP by soluble beta-APP detection based ELISA; type: cell-based
Method in brief: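 HEK293 cells expressing recombinant human APP; soluble APPsβ production measured by ELISA with a mouse monoclonal antibody to the β-secretase neoepitope of hAPP.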

Beta-secretase 1 = Beta-secretase 1 (Homo sapiens, UniProt P56817); test: Inhibition of human BACE1 using BACE1-IgG construct by labeled substrate hydrolysis detection assay
Beta-secretase 1, sequence (P56817 whole entry, the tested form may be a part): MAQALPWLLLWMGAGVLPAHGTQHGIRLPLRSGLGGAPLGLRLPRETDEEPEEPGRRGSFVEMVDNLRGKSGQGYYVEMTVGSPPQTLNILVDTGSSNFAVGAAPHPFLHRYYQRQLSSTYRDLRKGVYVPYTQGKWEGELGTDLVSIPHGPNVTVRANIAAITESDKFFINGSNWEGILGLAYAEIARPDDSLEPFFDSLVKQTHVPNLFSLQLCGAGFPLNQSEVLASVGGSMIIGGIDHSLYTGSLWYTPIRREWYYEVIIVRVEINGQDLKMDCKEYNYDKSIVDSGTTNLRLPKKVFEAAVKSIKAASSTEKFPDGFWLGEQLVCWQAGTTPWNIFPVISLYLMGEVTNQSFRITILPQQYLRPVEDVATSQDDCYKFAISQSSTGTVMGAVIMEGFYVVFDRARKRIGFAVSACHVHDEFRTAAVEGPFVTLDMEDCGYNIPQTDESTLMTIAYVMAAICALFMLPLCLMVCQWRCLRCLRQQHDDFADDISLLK
Method in brief: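 Soluble human BACE activity: purified BACE-IgG ectodomain construct hydrolyzing a labeled peptide substrate.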

[6] = target: Gamma-secretase (Homo sapiens) (UniProt Q96BI3+Q9NZ42+Q8WW43+P49768+Q92542+P49810); test: Inhibition of human gamma secretase-expressed in HEK293 co-expressing human Notch-1 cells assessed as effect on enzyme-mediated Notch-1 processing up to 5 uM; type: cell-based
Method in brief: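 HEK293 cells expressing a human Notch-1 construct lacking the extracellular ligand-binding domain (analogous to constitutively active mouse NotchΔE); γ-secretase cleavage detected with a mouse monoclonal antibody to the γ-secretase neoepitope of human Notch-1; tested up to 5 μM.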

U-87 MG [7] = test: In-vivo inhibition of angiogenesis in human U87MG cells xenografted in athymic nude Harlan mouse at 30 mg/kg, sc dosed twice daily for 3 days measured 3 days post dose by fluorescence microscopy; type: functional, organism-based; parameters: dose 30 mg/kg; conditions: U-87MG ATCC; method in brief: as §2
HEK293 = test: Inhibition of ACC expressed in HEK293 cells assessed as effect on incorporation of [14C]acetate into triacylglycerol; type: cell-based; conditions: Homo sapiens
Method in brief: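 HEK293 cells moved from growth medium (DMEM, 10% FBS) into Opti-MEM containing compound in 0.2% DMSO for 1 h, then labeled with 30 μM [14C]acetate for 4 h. Cells washed, dissolved in Triton X-100 (0.175%) with basic ethanol/isopropanol at room temperature; labeled triacylglycerol extracted into heptane and counted by liquid scintillation.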

Structure (SMILES)	IC50 [1] [µM]	EC50 [2] [µM]	IC50 [3] [µM]	inhibition (U-87 MG [4])	EC50 [5] [µM]	IC50 (Gamma-secretase) [µM]	IC50 (Beta-secretase 1) [µM]	IC50 [5] [µM]	inhibition [6]	EC50 [1] [µM]	inhibition (U-87 MG [7])	inhibition (HEK293)
CCN(CC)CCNC(=O)c1c(C)[nH]c(/C=C2\C(=O)Nc3ccc(F)cc32)c1C [SUNITINIB]	0.0096	> 10	13.6	Active	> 10	–	–	–	–	–	–	–
Cc1ccc(OCC(=O)N[C@H]2c3cc(NC(=O)COc4ccc(C#N)cc4C)ccc3C[C@H]2O)cc1	1.45	–	–	–	–	> 5	4	> 10	inactive	–	–	–
Cc1ccc(OCC(=O)N[C@H]2c3cc(NC(=O)COc4ccc(C#N)cc4C)ccc3C[C@@H]2O)cc1	0.022	–	–	–	–	> 5	0.142	> 10	inactive	–	–	–
Cc1ccc(OCC(=O)N[C@@H]2c3cc(NC(=O)COc4ccc(C#N)cc4C)ccc3C[C@@H]2O)cc1	9.1	–	–	–	–	> 5	45.6	> 10	inactive	–	–	–
Cc1ccc(OCC(=O)N[C@H]2c3cc(NC(=O)[C@@H](C)Oc4ccc(C#N)cc4C)ccc3C[C@@H]2O)cc1 (mixture of isomers)	–	> 10	> 40	–	> 10	–	–	–	inactive	0.021	Active	–
CNC(=O)c1cc(Oc2ccc(NC(=O)Nc3ccc(Cl)c(C(F)(F)F)c3)cc2)ccn1 [SORAFENIB TOSYLATE]	0.00421	> 10	16.7	–	5.46	–	–	–	–	–	–	–
CCNC(=O)Nc1sc2ccccc2c1C(=O)N1CCC2(CC1)CC(=O)c1cc(-c3nccs3)ccc1O2	–	> 10	13	–	> 10	–	–	–	–	0.041	–	Active
Cc1ccc(OCC(=O)N[C@@H]2c3cc(NC(=O)COc4ccc(C#N)cc4C)ccc3C[C@H]2O)cc1	2.5	–	–	–	–	> 5	13.6	> 10	inactive	–	–	–
